ChEMBL document CHEMBL1158589, “Benzimidazole and imidazole inhibitors of histone deacetylases: Synthesis and biological activity” (Bioorg Med Chem Lett, 2010)

system: PC-3; test: Cytotoxicity against human PC3 cells assessed as NADH level after 72 hrs by MTS cells; assay type: functional, cell-based; details: PC-3, 72 h
Method in brief: (§1)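 Human A549 lung, HL60 leukemia and PC3 prostate cancer lines incubated with compound for 72 h. Viability read by MTS colorimetric assay from remaining NADH; EC50 calculated; mean of at least two experiments.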

Structure (SMILES)	EC50
CC(C)N(CCn1c(-c2cccc(/C=C/C(=O)NO)c2)nc2ccccc21)C(C)C	3100 nM
O=C(/C=C/c1cccc(-c2nc3ccccc3n2-c2ccccc2)c1)NO	4000 nM
Cc1nc(-c2cccc(/C=C/C(=O)NO)c2)n(CCN2CCOCC2)c1C	5000 nM
CCN1CCC[C@@H](n2c(-c3cccc(/C=C/C(=O)NO)c3)nc(C)c2-c2ccccc2)C1	80 nM
CN1CCC[C@H](n2c(-c3cccc(/C=C/C(=O)NO)c3)nc3ccccc32)C1	300 nM
O=C(/C=C/c1cccc(-c2nc3ccccc3n2C2CCCCC2)c1)NO	1600 nM
Cn1c(-c2cccc(/C=C/C(=O)NO)c2)nc2ccccc21	7900 nM
Cc1nc(-c2cccc(/C=C/C(=O)NO)c2)n([C@@H]2CCCN(C(C)C)C2)c1-c1ccccc1	200 nM
CCN1CCC[C@H](n2c(-c3cccc(/C=C/C(=O)NO)c3)nc3ccccc32)C1	200 nM
CCN(CC)CCn1c(-c2cccc(/C=C/C(=O)NO)c2)nc2ccccc21	1200 nM
Cc1c(Cc2ccccc2)nc(-c2cccc(/C=C/C(=O)NO)c2)n1CCN1CCOCC1	1000 nM
CCN1CCC[C@@H](n2c(-c3cccc(/C=C/C(=O)NO)c3)nc3ccccc32)C1	50 nM
O=C(/C=C/c1cccc(-c2nc3ccccc3n2CCN2CCCCC2)c1)NO	600 nM
Cc1nc(-c2cccc(/C=C/C(=O)NO)c2)n(CCN2CCOCC2)c1Cc1ccccc1	600 nM
O=C(/C=C/c1cccc(-c2nc3ccccc3n2CC2CCNCC2)c1)NO	> 50000 nM
O=C(/C=C/c1cccc(-c2nc3ccccc3n2[C@@H]2CCCNC2)c1)NO	100 nM
O=C(/C=C/c1cccc(-c2nc3ccccc3n2C2CCCNC2)c1)NO (racemic)	500 nM
Cc1nc(-c2cccc(/C=C/C(=O)NO)c2)n(CCc2ccccc2)c1Cc1ccccc1	200 nM
CN(C)CCn1c(-c2cccc(/C=C/C(=O)NO)c2)nc2ccccc21	2500 nM

biological target: T1, Protein deacetylase HDAC6 (Homo sapiens, UniProt Q9UBN7); test: Inhibition of human recombinant HDAC6; details: not given
T1 sequence (Q9UBN7 whole entry): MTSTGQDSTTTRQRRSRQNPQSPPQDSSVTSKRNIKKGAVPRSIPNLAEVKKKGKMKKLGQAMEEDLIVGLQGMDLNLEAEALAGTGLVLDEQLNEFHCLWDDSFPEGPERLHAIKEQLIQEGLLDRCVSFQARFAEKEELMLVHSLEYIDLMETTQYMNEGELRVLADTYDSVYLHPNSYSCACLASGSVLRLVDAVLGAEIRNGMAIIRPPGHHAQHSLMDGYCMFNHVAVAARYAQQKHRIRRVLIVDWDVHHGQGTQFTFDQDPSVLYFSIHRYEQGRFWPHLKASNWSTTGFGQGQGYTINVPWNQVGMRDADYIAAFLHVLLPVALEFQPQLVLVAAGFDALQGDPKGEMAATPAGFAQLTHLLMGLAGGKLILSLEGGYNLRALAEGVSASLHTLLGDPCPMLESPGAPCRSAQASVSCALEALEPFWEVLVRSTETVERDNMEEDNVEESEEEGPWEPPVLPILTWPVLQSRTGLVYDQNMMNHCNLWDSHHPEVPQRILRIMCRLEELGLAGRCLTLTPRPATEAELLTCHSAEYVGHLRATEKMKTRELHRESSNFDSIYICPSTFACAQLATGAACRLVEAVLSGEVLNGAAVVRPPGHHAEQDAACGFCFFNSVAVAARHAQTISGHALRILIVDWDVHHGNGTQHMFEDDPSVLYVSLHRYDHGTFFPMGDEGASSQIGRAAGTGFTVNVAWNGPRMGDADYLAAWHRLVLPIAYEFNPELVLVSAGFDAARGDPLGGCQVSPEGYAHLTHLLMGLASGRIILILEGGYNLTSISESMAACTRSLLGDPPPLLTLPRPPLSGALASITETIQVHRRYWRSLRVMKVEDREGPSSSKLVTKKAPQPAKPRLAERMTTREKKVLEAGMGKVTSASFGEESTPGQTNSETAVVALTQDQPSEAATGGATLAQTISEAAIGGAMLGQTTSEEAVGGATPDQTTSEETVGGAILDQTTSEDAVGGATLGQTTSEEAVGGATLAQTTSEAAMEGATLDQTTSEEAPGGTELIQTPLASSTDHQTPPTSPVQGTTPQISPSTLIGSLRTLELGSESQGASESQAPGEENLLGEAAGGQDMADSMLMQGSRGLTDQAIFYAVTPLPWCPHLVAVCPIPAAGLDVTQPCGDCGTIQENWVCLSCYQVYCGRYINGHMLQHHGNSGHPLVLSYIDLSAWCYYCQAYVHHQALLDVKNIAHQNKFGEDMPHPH
Method in brief: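 Purified recombinant human HDAC-2 or HDAC-6 at known enzyme concentration with tBOC(Ac)-Lys-AMC as substrate. IC50 is the mean of at least three experiments.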

Structure (SMILES)	IC50
CC(C)N(CCn1c(-c2cccc(/C=C/C(=O)NO)c2)nc2ccccc21)C(C)C	100 nM
Cc1nc(-c2cccc(/C=C/C(=O)NO)c2)n(CCN2CCOCC2)c1C	160 nM
CCN1CCC[C@@H](n2c(-c3cccc(/C=C/C(=O)NO)c3)nc(C)c2-c2ccccc2)C1	79 nM
CN1CCC[C@H](n2c(-c3cccc(/C=C/C(=O)NO)c3)nc3ccccc32)C1	50 nM
O=C(/C=C/c1cccc(-c2nc3ccccc3n2C2CCCCC2)c1)NO	25 nM
Cn1c(-c2cccc(/C=C/C(=O)NO)c2)nc2ccccc21	79 nM
Cc1nc(-c2cccc(/C=C/C(=O)NO)c2)n([C@@H]2CCCN(C(C)C)C2)c1-c1ccccc1	100 nM
CCN1CCC[C@H](n2c(-c3cccc(/C=C/C(=O)NO)c3)nc3ccccc32)C1	79 nM
CCN(CC)CCn1c(-c2cccc(/C=C/C(=O)NO)c2)nc2ccccc21	79 nM
Cc1c(Cc2ccccc2)nc(-c2cccc(/C=C/C(=O)NO)c2)n1CCN1CCOCC1	79 nM
CCN1CCC[C@@H](n2c(-c3cccc(/C=C/C(=O)NO)c3)nc3ccccc32)C1	79 nM
O=C(/C=C/c1cccc(-c2nc3ccccc3n2CCN2CCCCC2)c1)NO	40 nM
Cc1nc(-c2cccc(/C=C/C(=O)NO)c2)n(CCN2CCOCC2)c1Cc1ccccc1	79 nM
O=C(/C=C/c1cccc(-c2nc3ccccc3n2CC2CCNCC2)c1)NO	200 nM
O=C(/C=C/c1cccc(-c2nc3ccccc3n2[C@@H]2CCCNC2)c1)NO	79 nM
O=C(/C=C/c1cccc(-c2nc3ccccc3n2C2CCCNC2)c1)NO (racemic)	40 nM
Cc1nc(-c2cccc(/C=C/C(=O)NO)c2)n(CCc2ccccc2)c1Cc1ccccc1	50 nM
CN(C)CCn1c(-c2cccc(/C=C/C(=O)NO)c2)nc2ccccc21	79 nM

system: A549; test: Cytotoxicity against human A549 cells assessed as NADH level after 72 hrs by MTS cells; assay type: functional, cell-based; details: A549, 72 h; method in brief: as §1

Structure (SMILES)	EC50
CC(C)N(CCn1c(-c2cccc(/C=C/C(=O)NO)c2)nc2ccccc21)C(C)C	5000 nM
O=C(/C=C/c1cccc(-c2nc3ccccc3n2-c2ccccc2)c1)NO	16000 nM
Cc1nc(-c2cccc(/C=C/C(=O)NO)c2)n(CCN2CCOCC2)c1C	> 50000 nM
CCN1CCC[C@@H](n2c(-c3cccc(/C=C/C(=O)NO)c3)nc(C)c2-c2ccccc2)C1	300 nM
CN1CCC[C@H](n2c(-c3cccc(/C=C/C(=O)NO)c3)nc3ccccc32)C1	1200 nM
O=C(/C=C/c1cccc(-c2nc3ccccc3n2C2CCCCC2)c1)NO	3100 nM
Cn1c(-c2cccc(/C=C/C(=O)NO)c2)nc2ccccc21	12000 nM
Cc1nc(-c2cccc(/C=C/C(=O)NO)c2)n([C@@H]2CCCN(C(C)C)C2)c1-c1ccccc1	400 nM
CCN1CCC[C@H](n2c(-c3cccc(/C=C/C(=O)NO)c3)nc3ccccc32)C1	600 nM
CCN(CC)CCn1c(-c2cccc(/C=C/C(=O)NO)c2)nc2ccccc21	4000 nM
Cc1c(Cc2ccccc2)nc(-c2cccc(/C=C/C(=O)NO)c2)n1CCN1CCOCC1	4000 nM
CCN1CCC[C@@H](n2c(-c3cccc(/C=C/C(=O)NO)c3)nc3ccccc32)C1	200 nM
O=C(/C=C/c1cccc(-c2nc3ccccc3n2CCN2CCCCC2)c1)NO	1200 nM
Cc1nc(-c2cccc(/C=C/C(=O)NO)c2)n(CCN2CCOCC2)c1Cc1ccccc1	2500 nM
O=C(/C=C/c1cccc(-c2nc3ccccc3n2CC2CCNCC2)c1)NO	> 50000 nM
O=C(/C=C/c1cccc(-c2nc3ccccc3n2[C@@H]2CCCNC2)c1)NO	1000 nM
O=C(/C=C/c1cccc(-c2nc3ccccc3n2C2CCCNC2)c1)NO (racemic)	2500 nM
Cc1nc(-c2cccc(/C=C/C(=O)NO)c2)n(CCc2ccccc2)c1Cc1ccccc1	300 nM
CN(C)CCn1c(-c2cccc(/C=C/C(=O)NO)c2)nc2ccccc21	7900 nM

system: HL-60; test: Cytotoxicity against human HL60 cells assessed as NADH level after 72 hrs by MTS cells; assay type: functional, cell-based; details: HL-60, 72 h; method in brief: as §1

Structure (SMILES)	EC50
CC(C)N(CCn1c(-c2cccc(/C=C/C(=O)NO)c2)nc2ccccc21)C(C)C	5000 nM
O=C(/C=C/c1cccc(-c2nc3ccccc3n2-c2ccccc2)c1)NO	1600 nM
Cc1nc(-c2cccc(/C=C/C(=O)NO)c2)n(CCN2CCOCC2)c1C	1600 nM
CCN1CCC[C@@H](n2c(-c3cccc(/C=C/C(=O)NO)c3)nc(C)c2-c2ccccc2)C1	40 nM
CN1CCC[C@H](n2c(-c3cccc(/C=C/C(=O)NO)c3)nc3ccccc32)C1	160 nM
O=C(/C=C/c1cccc(-c2nc3ccccc3n2C2CCCCC2)c1)NO	500 nM
Cn1c(-c2cccc(/C=C/C(=O)NO)c2)nc2ccccc21	2000 nM
Cc1nc(-c2cccc(/C=C/C(=O)NO)c2)n([C@@H]2CCCN(C(C)C)C2)c1-c1ccccc1	30 nM
CCN1CCC[C@H](n2c(-c3cccc(/C=C/C(=O)NO)c3)nc3ccccc32)C1	80 nM
CCN(CC)CCn1c(-c2cccc(/C=C/C(=O)NO)c2)nc2ccccc21	800 nM
Cc1c(Cc2ccccc2)nc(-c2cccc(/C=C/C(=O)NO)c2)n1CCN1CCOCC1	300 nM
CCN1CCC[C@@H](n2c(-c3cccc(/C=C/C(=O)NO)c3)nc3ccccc32)C1	30 nM
O=C(/C=C/c1cccc(-c2nc3ccccc3n2CCN2CCCCC2)c1)NO	300 nM
Cc1nc(-c2cccc(/C=C/C(=O)NO)c2)n(CCN2CCOCC2)c1Cc1ccccc1	200 nM
O=C(/C=C/c1cccc(-c2nc3ccccc3n2CC2CCNCC2)c1)NO	> 50000 nM
O=C(/C=C/c1cccc(-c2nc3ccccc3n2[C@@H]2CCCNC2)c1)NO	100 nM
O=C(/C=C/c1cccc(-c2nc3ccccc3n2C2CCCNC2)c1)NO (racemic)	300 nM
Cc1nc(-c2cccc(/C=C/C(=O)NO)c2)n(CCc2ccccc2)c1Cc1ccccc1	50 nM
CN(C)CCn1c(-c2cccc(/C=C/C(=O)NO)c2)nc2ccccc21	1000 nM

biological target: T2, Histone deacetylase 8 (Homo sapiens, UniProt Q9BY41); test: Inhibition of human recombinant HDAC8; details: not given
T2 sequence (Q9BY41 whole entry): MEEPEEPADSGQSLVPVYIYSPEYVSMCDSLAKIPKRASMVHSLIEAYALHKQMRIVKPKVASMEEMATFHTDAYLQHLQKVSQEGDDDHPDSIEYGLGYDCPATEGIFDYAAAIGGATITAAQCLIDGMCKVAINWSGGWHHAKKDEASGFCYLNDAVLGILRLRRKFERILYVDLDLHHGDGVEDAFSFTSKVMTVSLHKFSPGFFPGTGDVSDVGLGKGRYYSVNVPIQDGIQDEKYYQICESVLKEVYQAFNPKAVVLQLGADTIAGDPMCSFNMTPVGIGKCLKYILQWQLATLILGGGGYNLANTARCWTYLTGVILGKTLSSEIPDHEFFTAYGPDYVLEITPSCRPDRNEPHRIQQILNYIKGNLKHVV

Structure (SMILES)	IC50
CC(C)N(CCn1c(-c2cccc(/C=C/C(=O)NO)c2)nc2ccccc21)C(C)C	200 nM
O=C(/C=C/c1cccc(-c2nc3ccccc3n2-c2ccccc2)c1)NO	50 nM
Cc1nc(-c2cccc(/C=C/C(=O)NO)c2)n(CCN2CCOCC2)c1C	200 nM
CCN1CCC[C@@H](n2c(-c3cccc(/C=C/C(=O)NO)c3)nc(C)c2-c2ccccc2)C1	50 nM
CN1CCC[C@H](n2c(-c3cccc(/C=C/C(=O)NO)c3)nc3ccccc32)C1	160 nM
O=C(/C=C/c1cccc(-c2nc3ccccc3n2C2CCCCC2)c1)NO	50 nM
Cn1c(-c2cccc(/C=C/C(=O)NO)c2)nc2ccccc21	100 nM
Cc1nc(-c2cccc(/C=C/C(=O)NO)c2)n([C@@H]2CCCN(C(C)C)C2)c1-c1ccccc1	40 nM
CCN1CCC[C@H](n2c(-c3cccc(/C=C/C(=O)NO)c3)nc3ccccc32)C1	160 nM
CCN(CC)CCn1c(-c2cccc(/C=C/C(=O)NO)c2)nc2ccccc21	63 nM
Cc1c(Cc2ccccc2)nc(-c2cccc(/C=C/C(=O)NO)c2)n1CCN1CCOCC1	50 nM
CCN1CCC[C@@H](n2c(-c3cccc(/C=C/C(=O)NO)c3)nc3ccccc32)C1	120 nM
O=C(/C=C/c1cccc(-c2nc3ccccc3n2CCN2CCCCC2)c1)NO	100 nM
Cc1nc(-c2cccc(/C=C/C(=O)NO)c2)n(CCN2CCOCC2)c1Cc1ccccc1	63 nM
O=C(/C=C/c1cccc(-c2nc3ccccc3n2CC2CCNCC2)c1)NO	310 nM
O=C(/C=C/c1cccc(-c2nc3ccccc3n2[C@@H]2CCCNC2)c1)NO	120 nM
O=C(/C=C/c1cccc(-c2nc3ccccc3n2C2CCCNC2)c1)NO (racemic)	160 nM
Cc1nc(-c2cccc(/C=C/C(=O)NO)c2)n(CCc2ccccc2)c1Cc1ccccc1	20 nM
CN(C)CCn1c(-c2cccc(/C=C/C(=O)NO)c2)nc2ccccc21	160 nM
